The source of these data is ChEMBL document CHEMBL4368928, “New hybrid trifluoromethylquinolines as antiplasmodium agents” (Bioorg Med Chem, 2019).

The test system of one data set is Plasmodium falciparum. Kind of data set: Antimalarial activity against chloroquine-resistant and mefloquine-sensitive Plasmodium falciparum W2 ring stage form infected in human erythrocytes by spectrophotometric analysis. The data set is classed as functional, organism-based. The essentials:
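W2 clone grown in A+ human erythrocytes in RPMI 1640 with 1% Albumax II. Sorbitol-synchronized rings at 1.5% hematocrit and 0.05% parasitemia; compounds from 10 mg/mL DMSO stock, final 0.02% DMSO; triplicate per dose. Growth read by anti-HRPII ELISA (TMB, A450) versus drug-free cultures; IC50 from sigmoid dose-response fits.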

Data set [1] can be described thus: Cytotoxicity in African green monkey BGM cells assessed as reduction in cell viability incubated for 24 hrs by MTT assay. The data set is classed as cell-based. Particulars: Chlorocebus aethiops. A digest of the protocol:
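BGM monkey kidney cells kept in RPMI 1640 with 10% heat-inactivated fetal serum at 37 °C, 5% CO2. Seeded at 5 × 10^3 cells/well and allowed to adhere 18 h. Exposed 24 h to 200–25 μg/mL from a 20 mg/mL DMSO stock. MTT added for 3 h, formazan dissolved in DMSO, OD read at 570/630 nm. Viability as % of untreated control; EC50 derived from this.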
(In general: Formazan colour is commonly taken as a measure of viable cells.)

Data set [2] in a line: Selectivity index, ratio of EC50 for African green monkey BGM cells to IC50 for chloroquine-resistant mefloquine-sensitive Plasmodium falciparum W2 ring stage form infected in human erythrocytes. The class given is toxicity, cell-based. Particulars: read-out: Selectivity Index. A digest of the protocol:
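SI = BGM EC50 / W2 IC50. BGM cells seeded at 5 × 10^3/well, adhered 18 h, exposed 24 h at 37 °C, 5% CO2 to 200–25 µg/mL (20 mg/mL DMSO stock). MTT added 3 h, formazan in DMSO, OD 570/630 nm; viability as % untreated. W2 IC50 from HRPII ELISA on synchronized rings.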

Data set [3] deals with Plasmodium berghei. Kind of data set: Antimalarial activity against Plasmodium berghei NK65 infected in mouse assessed as reduction in parasite growth at 50 mg/kg, po administered daily for 3 consecutive days and measured on day 5 post parasite inoculation relative to control. The class given is functional. Details: scale not given: the % may be the effect or the level left. The essentials: (§1)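 Suppressive test: mice inoculated i.p. with 1 × 10^5 P. berghei NK65-infected erythrocytes, randomized about 24 h later to groups of five. Dosed orally once daily for three consecutive days, freshly diluted in 3% DMSO in RPMI; vehicle controls included. Parasitemia was read on days 5, 7 and 9 from Giemsa-stained, methanol-fixed tail-blood thin smears at 1000X. Inhibition is given relative to untreated mice, taken as 100% growth.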

For data set [4], the system named is Plasmodium berghei. Description: Antimalarial activity against Plasmodium berghei NK65 infected in mouse assessed as reduction in parasite growth at 50 mg/kg, po administered daily for 3 consecutive days and measured on day 7 post parasite inoculation relative to control. The arrangement: scale not given: the % may be the effect or the level left. The class given is functional. The essentials:
as §1

Data set [5] deals with Plasmodium berghei. Kind of data set: Antimalarial activity against Plasmodium berghei NK65 infected in mouse assessed as reduction in parasite growth at 50 mg/kg, po administered daily for 3 consecutive days and measured on day 9 post parasite inoculation relative to control. The data set is classed as functional. The arrangement: scale not given: the % may be the effect or the level left. The essentials:
as §1

The subject of data set [6] is Plasmodium berghei. Kind of data set: Antimalarial activity against Plasmodium berghei NK65 infected in mouse assessed as parasite survival at 50 mg/kg, po administered daily for 3 consecutive days (reference value: 13+/- 3 days). The data set is classed as functional. A digest of the protocol: (§2)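 P. berghei NK65 (weekly blood passage); mice infected i.p. with 1 × 10^5 infected erythrocytes, grouped five per cage about 24 h later. Dosed orally once daily for three days in 3% DMSO/RPMI: test compounds at 50 mg/kg, CQ and MQ at 20 mg/kg, vehicle controls. Tail-blood Giemsa thin smears on days 5, 7 and 9; survival recorded in days.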

Data set [7] has as its system Plasmodium berghei. Kind of data set: Antimalarial activity against Plasmodium berghei NK65 infected in mouse assessed as reduction in parasite growth at 20 mg/kg, po administered daily for 3 consecutive days and measured on day 5 post parasite inoculation relative to control. Details: scale not given: the % may be the effect or the level left. The data set is classed as functional. A digest of the protocol:
as §1

Data set [8] has as its system Plasmodium berghei. Kind of data set: Antimalarial activity against Plasmodium berghei NK65 infected in mouse assessed as reduction in parasite growth at 20 mg/kg, po administered daily for 3 consecutive days and measured on day 7 post parasite inoculation relative to control. The data set is classed as functional. The arrangement: scale not given: the % may be the effect or the level left. A digest of the protocol: as §1

Data set [9] has as its system Plasmodium berghei. Kind of data set: Antimalarial activity against Plasmodium berghei NK65 infected in mouse assessed as reduction in parasite growth at 20 mg/kg, po administered daily for 3 consecutive days and measured on day 9 post parasite inoculation relative to control. The arrangement: scale not given: the % may be the effect or the level left. The data set is classed as functional. The essentials:
as §1

For data set [10], the system named is Plasmodium berghei. Description: Antimalarial activity against Plasmodium berghei NK65 infected in mouse assessed as parasite survival at 20 mg/kg, po administered daily for 3 consecutive days (reference value: 13+/- 3 days). The data set is classed as functional. The essentials: as §2

pEC50, pIC50: −log10 of the molar value.

A word on the pIC50: it is the negative decadic logarithm of the IC50, by convention in mol/L. As a reminder, the pEC50 is −log10 of the EC50, conventionally taken in molar units. `FC(F)(F)c1cc(Nc2ccccc2C(F)(F)F)c2cccc(C(F)(F)F)c2n1`: in the data set with Plasmodium falciparum, the negative-log IC50 (pIC50) is 4.48. Also, the pEC50 in data set [1] is greater than 4.72. Moreover, in [2], the selectivity ratio was less than 0.57.
For `FC(F)(F)c1cc(Nc2ccc3ccccc3c2)c2cccc(C(F)(F)F)c2n1` the same measures were 5.02, 4.91 and 1.2.
Consider `FC(F)(F)c1cc(Nc2ccncc2)c2cccc(C(F)(F)F)c2n1`, for which, in the data set on Plasmodium falciparum, the pIC50 is 5.08. For the same compound, in data set [1], the pEC50 was less than 3.25. Moreover, the selectivity ratio in data set [2] is greater than 66.7. Moreover, the Activity was determined as 25% in the data set on Plasmodium berghei [3], 42% in the data set on Plasmodium berghei [4] and 11% with Plasmodium berghei [5]. Also, the Survival in the data set on Plasmodium berghei [6] stood at 15 days.
For the compound `Cc1nnc(Nc2cc(C(F)(F)F)nc3c(C(F)(F)F)cccc23)s1`, the negative-log IC50 (pIC50) in the data set with Plasmodium falciparum was 5.74. For the same compound, in [1], the pEC50 was 5.82. Further, the selectivity ratio in data set [2] was found to be 0.8.
For `Oc1ccc(Nc2cc(C(F)(F)F)nc3c(C(F)(F)F)cccc23)cc1` the same measures were 4.62, 3.17 and less than 27.9.
The like results for `FC(F)(F)c1cc(Nc2ccccn2)c2cccc(C(F)(F)F)c2n1` were, in that order, 4.71, greater than 4.35 and less than 2.29.
`FC(F)(F)c1cc(N2CCOCC2)c2cccc(C(F)(F)F)c2n1`: the pIC50 in the data set with Plasmodium falciparum is less than 3.84. Moreover, the pEC50 in [1] was 2.77. The selectivity ratio in data set [2] is less than 11.7.
For `Fc1ccc(Nc2cc(C(F)(F)F)nc3c(C(F)(F)F)cccc23)cc1` the same measures were 4.80, greater than 4.37 and less than 2.67.
`FC(F)(F)c1cc(Nc2ccccc2)c2cccc(C(F)(F)F)c2n1` gave a pIC50 in the data set with Plasmodium falciparum of 4.55. Also, the pEC50 in data set [1] is greater than 4.65. Moreover, the selectivity ratio in data set [2] was less than 0.83.
In the case of `FC(F)(F)c1cc(Nc2ncccn2)c2cccc(C(F)(F)F)c2n1`, in the data set on Plasmodium falciparum, the pIC50 is 5.08. Besides, the pEC50 in [1] was less than 3.25. For the same compound, the selectivity ratio in data set [2] was greater than 66.5. Besides, the results for the Activity in the data set with Plasmodium berghei [3], in the data set on Plasmodium berghei [4] and in the data set on Plasmodium berghei [5] were 61%, 35% and 31%, respectively. For the same compound, the Survival with Plasmodium berghei [6] was 13 days.
In turn, `FC(F)(F)c1cc(NC2CCCCC2)c2cccc(C(F)(F)F)c2n1` showed a pIC50 with Plasmodium falciparum of 4.96. Further, the pEC50 in data set [1] is 3.90. Also, in [2], the selectivity ratio was determined as 11.5.
The like results for `FC(F)(F)c1cc(N2CCNCC2)c2cccc(C(F)(F)F)c2n1` were, in that order, 4.50, 4.76 and 0.5.
In the data set on Plasmodium falciparum, `Cc1nnc(Nc2cc(C(F)(F)F)nc3c(C(F)(F)F)cccc23)[nH]1` gave a pIC50 of 7.08. The pEC50 in data set [1] was 4.96. Further, the selectivity ratio in data set [2] came to 132. The figures for the Activity in the data set with Plasmodium berghei [3], in the data set on Plasmodium berghei [4] and with Plasmodium berghei [5] were 66%, 30% and 23%, respectively. Moreover, in the data set with Plasmodium berghei [6], the Survival came to 19 days.
`Clc1ccc2c(Nc3ccncc3)ccnc2c1` had a pIC50 in the data set on Plasmodium falciparum of 4.93. In data set [1], the pEC50 is 3.11. Besides, the selectivity ratio in [2] is 67.
The like results for `FC(F)(F)c1cc(Nc2nnc[nH]2)c2cccc(C(F)(F)F)c2n1` were, in that order, 5.54, greater than 4.64 and less than 8.
The like results for `COc1ccc(Nc2cc(C(F)(F)F)nc3c(C(F)(F)F)cccc23)cc1OC` were, in that order, 5.32, 3.89 and 27.
The compound `FC(F)(F)c1cc(Nc2nnc(C(F)(F)F)[nH]2)c2cccc(C(F)(F)F)c2n1` showed a pIC50 in the data set on Plasmodium falciparum of 4.94. Also, the pEC50 in [1] is 4.07. Further, in [2], the selectivity ratio is 7.3.
`O[C@@H](c1cc(C(F)(F)F)nc2c(C(F)(F)F)cccc12)[C@H]1CCCCN1` (relative stereo) [(S,R)-MEFLOQUINE] gave a pIC50 in the data set with Plasmodium falciparum of 7.72. Further, the pEC50 in [1] was 4.82. Moreover, the selectivity ratio in data set [2] stood at 789. Moreover, the Activity is 98% in the data set with Plasmodium berghei [7], 98% in the data set with Plasmodium berghei [8] and 99% in the data set on Plasmodium berghei [9]. For the same compound, the Survival in the data set on Plasmodium berghei [10] was greater than 30 days.
For the compound `CCN(CC)CCCC(C)Nc1ccnc2cc(Cl)ccc12` (stereo not given) [CHLOROQUINE], the pEC50 in data set [1] was 3.04. Besides, the Activity in the data set on Plasmodium berghei [7] was determined as 99%; with Plasmodium berghei [8] it was 99%; in the data set on Plasmodium berghei [9], 84%. Besides, the Survival with Plasmodium berghei [10] was 24 days.
